The structures appear in SMILES notation. Square brackets hold non-standard residues; d marks the D form. Peptide text beside a SMILES is read from it. Tic = O=C(O)[C@@H]1Cc2ccccc2CN1; Aic = NC1(C(=O)O)Cc2ccccc2C1

Assay [1] addresses Delta-type opioid receptor (Rattus norvegicus, UniProt P33533). Nature of the assay: Binding affinity was determined on delta [3H]DPDPE site in rat brain synaptosomes by radioreceptor assay. The assay is classed as subcellular. A digest of the protocol:
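δ sites labelled with 0.62 nM [3H]DPDPE; rat brain (minus cerebella) P2 synaptosomes, preincubated to remove endogenous opioids, 1.6 mg protein; 2 h at 22 °C in duplicate. Nonspecific defined with 1 μM DPDPE. Rapid filtration on GF/C filters with ice-cold buffered BSA washes; liquid scintillation counting; Ki from IC50 by Cheng–Prusoff.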

The target of assay [2] is Mu-type opioid receptor (Rattus norvegicus, UniProt P33535). Nature of the assay: Binding affinity was determined on mu [3H]DAGO site in rat brain synaptosomes by radioreceptor assay. The assay is classed as subcellular. A digest of the protocol: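 μ sites labelled with 0.68 nM [3H]DAGO; rat brain (minus cerebella) P2 synaptosomes, preincubated to remove endogenous opioids, 1.6 mg protein; 2 h at 22 °C in duplicate. Nonspecific defined with 1 μM DAGO. Rapid filtration on GF/C filters, washes with ice-cold buffered BSA; scintillation counting; Ki via Cheng–Prusoff from IC50.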

Assay [3] in a line: Bioselectivity ratio of compound as guinea pig ileum to mouse vas deferens was determined. The assay is classed as functional. Summed up:
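GPI/MVD ratio of IC50s. GPI: 2–3 cm segments in Krebs with 70 μM hexamethonium and 0.125 μM mepyramine, 36 °C, 95% O2/5% CO2; transmural 0.5 ms, 0.1 Hz pulses at 1.5× maximal (~30 V); isotonic recording. MVD: 33 °C, field stimulation 0.1 Hz, 1 ms, 40 V; isometric recording. IC50 is 50% twitch inhibition, from four experiments.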

Sequence of Mu-type opioid receptor (P33535 whole entry): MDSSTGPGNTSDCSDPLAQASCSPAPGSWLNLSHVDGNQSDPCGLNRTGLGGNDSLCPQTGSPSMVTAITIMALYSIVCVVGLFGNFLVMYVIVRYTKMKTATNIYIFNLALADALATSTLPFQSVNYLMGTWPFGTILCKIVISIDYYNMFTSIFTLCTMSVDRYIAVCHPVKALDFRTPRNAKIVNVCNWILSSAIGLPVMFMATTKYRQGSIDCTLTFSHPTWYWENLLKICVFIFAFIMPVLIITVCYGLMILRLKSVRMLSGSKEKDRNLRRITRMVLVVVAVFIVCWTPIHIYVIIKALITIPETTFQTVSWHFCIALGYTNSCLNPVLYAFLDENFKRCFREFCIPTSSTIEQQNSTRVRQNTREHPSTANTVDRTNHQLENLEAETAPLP
Sequence of Delta-type opioid receptor (P33533 whole entry): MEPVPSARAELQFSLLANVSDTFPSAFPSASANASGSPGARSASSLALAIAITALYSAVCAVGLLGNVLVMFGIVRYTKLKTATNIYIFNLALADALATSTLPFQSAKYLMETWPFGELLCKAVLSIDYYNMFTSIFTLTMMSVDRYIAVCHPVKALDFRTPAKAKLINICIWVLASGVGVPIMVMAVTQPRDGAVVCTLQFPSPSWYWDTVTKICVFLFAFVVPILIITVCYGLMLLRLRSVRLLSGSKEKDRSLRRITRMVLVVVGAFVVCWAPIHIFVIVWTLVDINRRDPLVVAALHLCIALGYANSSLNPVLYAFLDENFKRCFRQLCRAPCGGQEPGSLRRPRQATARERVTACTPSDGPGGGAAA

For `CC(C)[C@H](NC(=O)[C@H](CC(=O)O)NC(=O)[C@H](Cc1ccccc1)N(C)C(=O)[C@@H](C)NC(=O)[C@@H](N)Cc1ccc(O)cc1)C(=O)N[C@H](C(=O)NCC(N)=O)C(C)C`, the inhibition constant (Ki) in assay [1] stood at 284 nM; in assay [2] it was 19000 nM.

Turning to `CC(C)[C@H](NC(=O)[C@H](CC(=O)O)NC(=O)[C@H](Cc1ccc2ccccc2c1)NC(=O)[C@@H](C)NC(=O)[C@@H](N)Cc1ccc(O)cc1)C(=O)N[C@H](C(=O)NCC(N)=O)C(C)C`, the values for the inhibition constant Ki in assay [1] and in assay [2] were 10.7 nM and 770 nM, respectively.

On to `CC(C)[C@H](NC(=O)[C@H](CC(=O)O)NC(=O)[C@H](Cc1cnc[nH]1)NC(=O)[C@@H](C)NC(=O)[C@@H](N)Cc1ccc(O)cc1)C(=O)N[C@H](C(=O)NCC(N)=O)C(C)C`, for which the inhibitory constant (Ki) in assay [1] worked out at 45.5 nM; in assay [2], 3720 nM.

As to `CC(C)[C@H](NC(=O)[C@H](CC(=O)O)NC(=O)[C@H](Cc1c[nH]c2ccccc12)NC(=O)[C@@H](C)NC(=O)[C@@H](N)Cc1ccc(O)cc1)C(=O)N[C@H](C(=O)NCC(N)=O)C(C)C`, the Ki in assay [1] was determined as 2.34 nM; in assay [2], 323 nM.

Consider `CC(C)[C@H](NC(=O)[C@H](CC(=O)O)NC(=O)/C(=C\c1ccccc1)NC(=O)[C@@H](C)NC(=O)[C@@H](N)Cc1ccc(O)cc1)C(=O)N[C@H](C(=O)NCC(N)=O)C(C)C`, for which the values for the Ki in assay [1] and in assay [2] were 4.23 nM and 114 nM, respectively.

On to `CC(C)[C@H](NC(=O)[C@H](CC(=O)O)NC(=O)[C@H](CCc1ccccc1)NC(=O)[C@@H](C)NC(=O)[C@@H](N)Cc1ccc(O)cc1)C(=O)N[C@H](C(=O)NCC(N)=O)C(C)C`, for which the inhibitory constant (Ki) in assay [1] came out at 4.84 nM; in assay [2], 326 nM.

As for `CC(C)[C@H](NC(=O)[C@H](CC(=O)O)NC(=O)[C@H](Cc1ccc(O)cc1)NC(=O)[C@@H](C)NC(=O)[C@@H](N)Cc1ccc(O)cc1)C(=O)N[C@H](C(=O)NCC(N)=O)C(C)C`, the Ki worked out at 34 nM in assay [1] and 1180 nM in assay [2].

Take `CC(C)[C@H](NC(=O)[C@H](CC(=O)O)NC(=O)[C@H](Cc1cccc2ccccc12)NC(=O)[C@@H](C)NC(=O)[C@@H](N)Cc1ccc(O)cc1)C(=O)N[C@H](C(=O)NCC(N)=O)C(C)C`: the Ki in assay [1] worked out at 0.61 nM; in assay [2] it was 279 nM.

Take `COc1ccc(C[C@H](NC(=O)[C@@H](C)NC(=O)[C@@H](N)Cc2ccc(O)cc2)C(=O)N[C@@H](CC(=O)O)C(=O)N[C@H](C(=O)N[C@H](C(=O)NCC(N)=O)C(C)C)C(C)C)cc1`: the inhibitory constant (Ki) in assay [1] came to 45.4 nM; in assay [2] it was 526 nM.

Turning to `CC(C)[C@H](NC(=O)[C@H](CC(=O)O)NC(=O)[C@@H](NC(=O)[C@@H](C)NC(=O)[C@@H](N)Cc1ccc(O)cc1)c1ccccc1)C(=O)N[C@H](C(=O)NCC(N)=O)C(C)C`, the Ki in assay [1] stood at 2.85 nM; in assay [2], 3750 nM.

On to `CC(C)[C@H](NC(=O)[C@H](CC(=O)O)NC(=O)C1(NC(=O)[C@@H](C)NC(=O)[C@@H](N)Cc2ccc(O)cc2)Cc2ccccc2C1)C(=O)N[C@H](C(=O)NCC(N)=O)C(C)C` (H-Y[dA][Aic]DVVG-NH2), for which the inhibitory constant (Ki) in assay [1] amounted to 0.2 nM; in assay [2], 56.2 nM. Further, the Ratio in assay [3] is 900.

`CC(C)[C@H](NC(=O)[C@H](CC(=O)O)NC(=O)[C@@H]1Cc2ccccc2CN1C(=O)[C@@H](C)NC(=O)[C@@H](N)Cc1ccc(O)cc1)C(=O)N[C@H](C(=O)NCC(N)=O)C(C)C` (H-Y[dA][Tic]DVVG-NH2): the results for the Ki in assay [1] and in assay [2] were 90.2 nM and 7810 nM, respectively. Moreover, the Ratio in assay [3] is recorded as more than 65.

In the case of `CC(C)[C@H](NC(=O)[C@H](CC(=O)O)NC(=O)[C@](C)(Cc1ccccc1)NC(=O)[C@@H](C)NC(=O)[C@@H](N)Cc1ccc(O)cc1)C(=O)N[C@H](C(=O)NCC(N)=O)C(C)C` (single isomer, unassigned; 6), the Ki in assay [1] was 69.1 nM; in assay [2], 1360 nM. In addition, the Ratio in assay [3] was more than 18.

Regarding `CC(C)[C@H](NC(=O)[C@H](CC(=O)O)NC(=O)[C@](C)(Cc1ccccc1)NC(=O)[C@@H](C)NC(=O)[C@@H](N)Cc1ccc(O)cc1)C(=O)N[C@H](C(=O)NCC(N)=O)C(C)C` (single isomer, unassigned; 6a), the Ki stood at 48.6 nM in assay [1] and 3400 nM in assay [2]. Besides, the Ratio in assay [3] is given as more than 20.

As for `CC(C)[C@H](NC(=O)[C@H](CC(=O)O)NC(=O)C1(NC(=O)[C@@H](C)NC(=O)[C@@H](N)Cc2ccc(O)cc2)CCc2ccccc2C1)C(=O)N[C@H](C(=O)NCC(N)=O)C(C)C` (single isomer, unassigned; 15), the inhibition constant (Ki) in assay [1] worked out at 0.07 nM; in assay [2] it was 178 nM. Besides, the Ratio in assay [3] came to 3522.

As to `CC(C)[C@H](NC(=O)[C@H](CC(=O)O)NC(=O)C1(NC(=O)[C@@H](C)NC(=O)[C@@H](N)Cc2ccc(O)cc2)CCc2ccccc2C1)C(=O)N[C@H](C(=O)NCC(N)=O)C(C)C` (single isomer, unassigned; 15a), the Ki in assay [1] worked out at 0.12 nM; in assay [2], 82.3 nM. In assay [3], the Ratio amounted to 606.

In the case of `CC(C)[C@H](NC(=O)[C@H](CC(=O)O)NC(=O)[C@H](Cc1ccccc1)NC(=O)[C@@H](C)NC(=O)[C@@H](N)Cc1ccc(O)cc1)C(=O)N[C@H](C(=O)NCC(N)=O)C(C)C` [DELTORPHIN C], the figures for the inhibition constant Ki in assay [1] and in assay [2] were 0.31 nM and 205 nM, respectively.

A word on the Ki: it is the dissociation constant of the complex between target and ligand, obtained from inhibition or displacement. Lower therefore signals higher affinity.
